According to publication PMC3130141 (Archives of Drug Information, 2011):

Experiments:
[1] = test system: Japanese patients with advanced solid tumors; test: Laboratory assessments; assay type: in vivo, human; conditions: for Blood sodium decreased, patients with grade ≥3 abnormal laboratory finding: cut-off <130 mmol/L; for Lymphocyte count decreased, patients with grade ≥3 abnormal laboratory finding / Lymphopenia, patients with grade ≥3 abnormal laboratory finding: cut-off <0.5 × 10^9/L; for Neutropenia, patients with grade ≥3 abnormal laboratory finding: cut-off <1.0 × 10^9/L; for Leukopenia, patients with grade ≥3 abnormal laboratory finding: cut-off <2.0 × 10^9/L; for Hemoglobin decreased, patients with grade ≥3 abnormal laboratory finding: cut-off <8.0 g/dL; for Thrombocytopenia, patients with grade ≥3 abnormal laboratory finding: cut-off <50.0 × 10^9/L; for Weight decreased, patients with grade ≥3 abnormal vital sign: cut-off ≥20% from baseline
[2] = test system: broad panel of solid and hematologic tumor cell lines; conditions: cited from earlier work
[3] = test system: Japanese patients with advanced solid tumors; test: Efficacy: overall best response by RECIST version 1.0; assay type: in vivo, human
Summary of the method: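 Investigator-assessed overall best response by RECIST v1.0, with baseline imaging within 28 days before first dose. Re-imaging was on day 29 of cycles 1 and 2 and of subsequent odd-numbered cycles. […] Dosing was a 1-h iv infusion on days 1, 8 and 15 of 28-day cycles (10–25 mg cohorts). Results were summarized descriptively by dose group.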

[4] = test system: Japanese patients with advanced solid tumors; test: Dose-limiting toxicities and maximum tolerated dose during cycle 1; assay type: in vivo, human; conditions: dose escalation halted at 25 mg
Summary of the method: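 Open-label dose escalation in sequential cohorts at 10, 15, 20 or 25 mg, given as a 1-h iv infusion on days 1, 8 and 15 of 28-day cycles. DLT: grade 3/4 hemolysis, grade 4 hematologic toxicity, febrile grade 3/4 neutropenia, prolonged diarrhea or vomiting, or other grade 3/4 non-hematologic toxicity (CTCAE v3.0). MTD: highest dose with ≤1 of 6 evaluable patients having a cycle 1 DLT.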

[5] = test system: Western patients with solid tumors; conditions: cited from earlier work
[6] = test system: human tumor xenograft models including a primary bladder tumor model and the rituximab-insensitive non-Hodgkin's lymphoma model, DoHH2T53; conditions: cited from earlier work
[7] = Cycle 1, Day 8, Total, all doses (N = 18)
[8] = Cycle 1, Day 15, Total, all doses (N = 18)
[9] = Cycle 1, Day 22, Total, all doses (N = 18)

Cc1ccc(C(=O)N(CCCN)C(c2nc3snc(C)c3c(=O)n2Cc2ccccc2)C(C)C)cc1 (stereo not drawn) [AZD4877]
Any grade ≥3 finding/vital sign, patients with grade ≥3 abnormal laboratory findings/vital signs ([1]; 10 mg (N = 3)): 1 (33) N (%)
Blood sodium decreased, patients with grade ≥3 abnormal laboratory finding ([1]; 10 mg (N = 3)): 0 N (%)
Lymphocyte count decreased, patients with grade ≥3 abnormal laboratory finding ([1]; 10 mg (N = 3)): 0 N (%)
Lymphopenia, patients with grade ≥3 abnormal laboratory finding ([1]; 10 mg (N = 3)): 0 N (%)
Neutropenia, patients with grade ≥3 abnormal laboratory finding ([1]; 10 mg (N = 3)): 1 (33) N (%)
Leukopenia, patients with grade ≥3 abnormal laboratory finding ([1]; 10 mg (N = 3)): 0 N (%)
Hemoglobin decreased, patients with grade ≥3 abnormal laboratory finding ([1]; 10 mg (N = 3)): 0 N (%)
Thrombocytopenia, patients with grade ≥3 abnormal laboratory finding ([1]; 10 mg (N = 3)): 0 N (%)
Weight decreased, patients with grade ≥3 abnormal vital sign ([1]; 10 mg (N = 3)): 0 N (%)
Any grade ≥3 finding/vital sign, patients with grade ≥3 abnormal laboratory findings/vital signs ([1]; 15 mg (N = 3)): 1 (33) N (%)
Blood sodium decreased, patients with grade ≥3 abnormal laboratory finding ([1]; 15 mg (N = 3)): 0 N (%)
Lymphocyte count decreased, patients with grade ≥3 abnormal laboratory finding ([1]; 15 mg (N = 3)): 0 N (%)
Lymphopenia, patients with grade ≥3 abnormal laboratory finding ([1]; 15 mg (N = 3)): 0 N (%)
Neutropenia, patients with grade ≥3 abnormal laboratory finding ([1]; 15 mg (N = 3)): 1 (33) N (%)
Leukopenia, patients with grade ≥3 abnormal laboratory finding ([1]; 15 mg (N = 3)): 0 N (%)
Hemoglobin decreased, patients with grade ≥3 abnormal laboratory finding ([1]; 15 mg (N = 3)): 0 N (%)
Thrombocytopenia, patients with grade ≥3 abnormal laboratory finding ([1]; 15 mg (N = 3)): 0 N (%)
Weight decreased, patients with grade ≥3 abnormal vital sign ([1]; 15 mg (N = 3)): 0 N (%)
Any grade ≥3 finding/vital sign, patients with grade ≥3 abnormal laboratory findings/vital signs ([1]; 20 mg (N = 6)): 4 (67) N (%)
Blood sodium decreased, patients with grade ≥3 abnormal laboratory finding ([1]; 20 mg (N = 6)): 1 (17) N (%)
Lymphocyte count decreased, patients with grade ≥3 abnormal laboratory finding ([1]; 20 mg (N = 6)): 0 N (%)
Lymphopenia, patients with grade ≥3 abnormal laboratory finding ([1]; 20 mg (N = 6)): 0 N (%)
Neutropenia, patients with grade ≥3 abnormal laboratory finding ([1]; 20 mg (N = 6)): 3 (50) N (%)
Leukopenia, patients with grade ≥3 abnormal laboratory finding ([1]; 20 mg (N = 6)): 3 (50) N (%)
Hemoglobin decreased, patients with grade ≥3 abnormal laboratory finding ([1]; 20 mg (N = 6)): 0 N (%)
Thrombocytopenia, patients with grade ≥3 abnormal laboratory finding ([1]; 20 mg (N = 6)): 0 N (%)
Weight decreased, patients with grade ≥3 abnormal vital sign ([1]; 20 mg (N = 6)): 1 (17) N (%)
Any grade ≥3 finding/vital sign, patients with grade ≥3 abnormal laboratory findings/vital signs ([1]; 25 mg (N = 6)): 6 (100) N (%)
Blood sodium decreased, patients with grade ≥3 abnormal laboratory finding ([1]; 25 mg (N = 6)): 0 N (%)
Lymphocyte count decreased, patients with grade ≥3 abnormal laboratory finding ([1]; 25 mg (N = 6)): 1 (17) N (%)
Lymphopenia, patients with grade ≥3 abnormal laboratory finding ([1]; 25 mg (N = 6)): 1 (17) N (%)
Neutropenia, patients with grade ≥3 abnormal laboratory finding ([1]; 25 mg (N = 6)): 5 (83) N (%)
Leukopenia, patients with grade ≥3 abnormal laboratory finding ([1]; 25 mg (N = 6)): 5 (83) N (%)
Hemoglobin decreased, patients with grade ≥3 abnormal laboratory finding ([1]; 25 mg (N = 6)): 1 (17) N (%)
Thrombocytopenia, patients with grade ≥3 abnormal laboratory finding ([1]; 25 mg (N = 6)): 1 (17) N (%)
Weight decreased, patients with grade ≥3 abnormal vital sign ([1]; 25 mg (N = 6)): 0 N (%)
Patients experiencing grade ≥3 neutropenia ([1]; 25 mg dose cohort): five of six
Platelet count, mean (SD) ([1]; Cycle 1, Day 8, 10 mg (N = 3)): 227.3 (36.7) 10^3/µL
Total ANC (absolute neutrophil count), mean (SD) ([1]; Cycle 1, Day 8, 10 mg (N = 3)): 2.00 (0.37) 10^3/µL
White blood cell count, mean (SD) ([1]; Cycle 1, Day 8, 10 mg (N = 3)): 4.13 (0.63) 10^3/µL
Platelet count, mean (SD) ([1]; Cycle 1, Day 8, 15 mg (N = 3)): 229.0 (35.9) 10^3/µL
Total ANC (absolute neutrophil count), mean (SD) ([1]; Cycle 1, Day 8, 15 mg (N = 3)): 3.23 (1.26) 10^3/µL
White blood cell count, mean (SD) ([1]; Cycle 1, Day 8, 15 mg (N = 3)): 5.50 (1.48) 10^3/µL
Platelet count, mean (SD) ([1]; Cycle 1, Day 8, 20 mg (N = 6)): 245.7 (45.5) 10^3/µL
Total ANC (absolute neutrophil count), mean (SD) ([1]; Cycle 1, Day 8, 20 mg (N = 6)): 1.81 (0.99) 10^3/µL
White blood cell count, mean (SD) ([1]; Cycle 1, Day 8, 20 mg (N = 6)): 2.97 (1.06) 10^3/µL
Platelet count, mean (SD) ([1]; Cycle 1, Day 8, 25 mg (N = 6)): 246.5 (99.7) 10^3/µL
Total ANC (absolute neutrophil count), mean (SD) ([1]; Cycle 1, Day 8, 25 mg (N = 6)): 2.00 (0.97) 10^3/µL
White blood cell count, mean (SD) ([1]; Cycle 1, Day 8, 25 mg (N = 6)): 3.01 (0.99) 10^3/µL
Platelet count, mean (SD) [1, 7]: 240.1 (62.6) 10^3/µL
Total ANC (absolute neutrophil count), mean (SD) [1, 7]: 2.14 (1.01) 10^3/µL
White blood cell count, mean (SD) [1, 7]: 3.60 (1.37) 10^3/µL
Platelet count, mean (SD) ([1]; Cycle 1, Day 15, 10 mg (N = 3)): 203.3 (46.5) 10^3/µL
Total ANC (absolute neutrophil count), mean (SD) ([1]; Cycle 1, Day 15, 10 mg (N = 3)): 1.25 (0.27) 10^3/µL
White blood cell count, mean (SD) ([1]; Cycle 1, Day 15, 10 mg (N = 3)): 3.59 (0.69) 10^3/µL
Platelet count, mean (SD) ([1]; Cycle 1, Day 15, 15 mg (N = 3)): 217.0 (6.1) 10^3/µL
Total ANC (absolute neutrophil count), mean (SD) ([1]; Cycle 1, Day 15, 15 mg (N = 3)): 2.33 (1.62) 10^3/µL
White blood cell count, mean (SD) ([1]; Cycle 1, Day 15, 15 mg (N = 3)): 4.66 (2.19) 10^3/µL
Platelet count, mean (SD) ([1]; Cycle 1, Day 15, 20 mg (N = 6)): 265.2 (79.5) 10^3/µL
Total ANC (absolute neutrophil count), mean (SD) ([1]; Cycle 1, Day 15, 20 mg (N = 6)): 1.49 (0.82) 10^3/µL
White blood cell count, mean (SD) ([1]; Cycle 1, Day 15, 20 mg (N = 6)): 2.82 (1.20) 10^3/µL
Platelet count, mean (SD) ([1]; Cycle 1, Day 15, 25 mg (N = 6)): 184.5 (85.1) 10^3/µL
Total ANC (absolute neutrophil count), mean (SD) ([1]; Cycle 1, Day 15, 25 mg (N = 6)): 0.57 (0.50) 10^3/µL
White blood cell count, mean (SD) ([1]; Cycle 1, Day 15, 25 mg (N = 6)): 1.58 (0.57) 10^3/µL
Platelet count, mean (SD) [1, 8]: 219.9 (73.9) 10^3/µL
Total ANC (absolute neutrophil count), mean (SD) [1, 8]: 1.28 (0.99) 10^3/µL
White blood cell count, mean (SD) [1, 8]: 2.84 (1.55) 10^3/µL
Platelet count, mean (SD) ([1]; Cycle 1, Day 22, 10 mg (N = 3)): 205.0 (54.0) 10^3/µL
Total ANC (absolute neutrophil count), mean (SD) ([1]; Cycle 1, Day 22, 10 mg (N = 3)): 1.68 (0.35) 10^3/µL
White blood cell count, mean (SD) ([1]; Cycle 1, Day 22, 10 mg (N = 3)): 4.09 (0.66) 10^3/µL
Platelet count, mean (SD) ([1]; Cycle 1, Day 22, 15 mg (N = 3)): 232.0 (7.9) 10^3/µL
Total ANC (absolute neutrophil count), mean (SD) ([1]; Cycle 1, Day 22, 15 mg (N = 3)): 2.30 (1.50) 10^3/µL
White blood cell count, mean (SD) ([1]; Cycle 1, Day 22, 15 mg (N = 3)): 4.53 (1.70) 10^3/µL
Platelet count, mean (SD) ([1]; Cycle 1, Day 22, 20 mg (N = 6)): 262.2 (48.0) 10^3/µL
Total ANC (absolute neutrophil count), mean (SD) ([1]; Cycle 1, Day 22, 20 mg (N = 6)): 1.25 (0.69) 10^3/µL
White blood cell count, mean (SD) ([1]; Cycle 1, Day 22, 20 mg (N = 6)): 2.64 (0.69) 10^3/µL
Platelet count, mean (SD) ([1]; Cycle 1, Day 22, 25 mg (N = 6)): 308.7 (117.3) 10^3/µL
Total ANC (absolute neutrophil count), mean (SD) ([1]; Cycle 1, Day 22, 25 mg (N = 6)): 1.41 (0.48) 10^3/µL
White blood cell count, mean (SD) ([1]; Cycle 1, Day 22, 25 mg (N = 6)): 2.73 (0.68) 10^3/µL
Platelet count, mean (SD) [1, 9]: 263.1 (81.1) 10^3/µL
Total ANC (absolute neutrophil count), mean (SD) [1, 9]: 1.55 (0.79) 10^3/µL
White blood cell count, mean (SD) [1, 9]: 3.23 (1.14) 10^3/µL
Any grade ≥3 finding/vital sign, patients with grade ≥3 abnormal laboratory findings/vital signs ([1]; Total, all doses (N = 18)): 12 (67) N (%)
Blood sodium decreased, patients with grade ≥3 abnormal laboratory finding ([1]; Total, all doses (N = 18)): 1 (6) N (%)
Lymphocyte count decreased, patients with grade ≥3 abnormal laboratory finding ([1]; Total, all doses (N = 18)): 1 (6) N (%)
Lymphopenia, patients with grade ≥3 abnormal laboratory finding ([1]; Total, all doses (N = 18)): 1 (6) N (%)
Neutropenia, patients with grade ≥3 abnormal laboratory finding ([1]; Total, all doses (N = 18)): 10 (56) N (%)
Leukopenia, patients with grade ≥3 abnormal laboratory finding ([1]; Total, all doses (N = 18)): 8 (44) N (%)
Hemoglobin decreased, patients with grade ≥3 abnormal laboratory finding ([1]; Total, all doses (N = 18)): 1 (6) N (%)
Thrombocytopenia, patients with grade ≥3 abnormal laboratory finding ([1]; Total, all doses (N = 18)): 1 (6) N (%)
Weight decreased, patients with grade ≥3 abnormal vital sign ([1]; Total, all doses (N = 18)): 1 (6) N (%)
Grade ≥3 leukopenia (laboratory finding), patients ([1]; all doses, 18 patients): 44%
Grade ≥3 neutropenia (laboratory finding), patients ([1]; all doses, 18 patients): 56%
Growth of tumor cell lines [2]: inhibit growth
Patients with complete or partial response ([3]; all doses): No patients
Patients with stable disease ≥8 weeks ([3]; all doses): five of 16
Overall best response (RECIST) ([3]; all doses, stable disease defined as ≥8 weeks): stable disease
Duration of stable disease ([3]; patient with thymus cancer, 20 mg cohort): ≥ 12 weeks
Maximum tolerated dose (MTD) [4]: not defined
Monoaster formation (proof of mechanism) ([5]; 25 mg, clinical setting): evidence of monoaster formation
Tolerability in Western patients ([5]; 25 mg): acceptable tolerability profile
Toxicity at 30 mg ([5]; 30 mg, parallel US study): experienced neutropenia
Recommended dose for further evaluation ([5]; parallel US study): 25 mg
Best objective tumor response in Western patients ([5]; weekly treatment): stable disease ≥12 weeks
Activity in human tumor xenograft models [6]: activity was observed
